Source: PubChem BioAssay
A selection: hits, their analogues and other compounds. The true share with any hit is near 3.5%.
RGS4 inh = inhibitors of human RGS4. P49798. 310,000 tested, 0.45% active. B-score at 10 µM. HEK293 M3R/RGS4 inducible, Fluo-4 calcium flux; active compounds read high; triggered by carbachol at its EC20;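 active means B-score, a plate-corrected calcium signal, over three deviations above library mean, with baseline fluorescence within five deviations of library mean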;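 further: RGS4 expression induced by doxycycline in cells with stable M3 receptor; B-score is computed from the integrated fluorescence ratio over baseline after carbachol; higher B-score means a larger calcium signal and so more RGS4 inhibition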
MrgX1 antagonist = human MrgX1 receptor antagonism, primary screen | B-score at 10 µM | 310,000 tested, 1.3% active | AID 588676 | MRGX1-HEK293 calcium flux, Fluo-4, BAM8-22 antagonism; active compounds read low | Q96LB2;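 active means calcium-response B-score plate-corrected more than 3 library SD below zero, starting fluorescence within 5 deviations, no agonist response on first addition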;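 further: peak minus trough fluorescence over baseline after final BAM8-22 challenge near maximal dose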
Target sequence (Q96LB2 whole entry, looked up): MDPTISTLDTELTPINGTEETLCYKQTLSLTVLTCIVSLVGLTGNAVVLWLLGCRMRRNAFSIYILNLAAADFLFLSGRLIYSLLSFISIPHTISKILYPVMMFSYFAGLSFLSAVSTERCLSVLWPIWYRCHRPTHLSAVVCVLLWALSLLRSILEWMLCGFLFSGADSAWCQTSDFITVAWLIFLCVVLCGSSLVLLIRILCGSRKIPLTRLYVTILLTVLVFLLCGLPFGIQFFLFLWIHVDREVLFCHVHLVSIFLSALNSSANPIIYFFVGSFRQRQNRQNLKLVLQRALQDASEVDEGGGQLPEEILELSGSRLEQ
MrgX1 agonist = human MrgX1 receptor agonism, primary screen; Q96LB2; MrgX1-HEK293 cells, Fluo-4 calcium fluorescence, agonist mode; active compounds read high; B-score at 10 µM; 310,000 tested, 0.44% active; AID 588627;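 active means calcium response B-score plate-corrected fluorescence ratio at least 3 library SD, with starting fluorescence B-score inside 5 SD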
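Material: MrgX1-expressing HEK293 cells; input: 15,000 cells per well; doses: test compound given as first of three sequential additions; schedule: overnight plating before 1 h dye loading; technique: Fluo-4 NW calcium-flux fluorescence, kinetic read; evaluation: baseline-normalised fluorescence change ratio, B-scored; control set: plate-wise positive and negative controls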
RGS4 pot = RGS4 potentiation or activation; HEK293 M3R/inducible RGS4, carbachol calcium flux Fluo4; active compounds read low; B-score at 10 µM; AID 463111; 310,000 tested, 0.92% active;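 active means B-score of the integrated calcium signal more than 4 SD below the library mean, with starting fluorescence not abnormally high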;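 further: negative B-score means reduced calcium response which marks RGS4 activation or potentiation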
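Also added: carbachol at ECmax as muscarinic agonist stimulus; Assay system: HEK293 cells with stable M3R and inducible RGS4; Timing: overnight RGS4 induction, 30 min dye load 37 °C, 20 min compound RT; Measured by: Fluo4-AM (2 µM) calcium-flux fluorescence, kinetic read.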
MrgX1 PAM = human MrgX1 positive allosteric modulation, primary screen; MrgX1-HEK293, Fluo-4 calcium flux, FDSS; active compounds read high; B-score at 10 µM; 310,000 tested, 0.63% active;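 active means plate-corrected calcium response at least 3 library SD above typical, normal starting fluorescence, not activating the receptor alone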;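 further: compound read alongside a low EC10 to EC30 dose of BAM8-22 agonist; peak minus trough fluorescence over baseline measured at the second addition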
The depositor's hits bear a star; i = inactive; / = no result given.

SMILES	RGS4 inh	MrgX1 antagonist	MrgX1 agonist	RGS4 pot	MrgX1 PAM
O=C(Cn1ncc2c3ccccc3n(Cc3ccc(F)cc3)c2c1=O)N1CCN(c2ncccn2)CC1	i	-8.1*	i	i	i
COc1cc(N2CCCC2)c(OC)cc1/C=C(/C#N)c1ccc(F)cc1	i	-4.9*	i	i	i
CC1CCN(c2ccccc2NC(=O)c2cc3ccccc3o2)CC1	i	i	i	-7.4*	i
Cc1nc(NCC(c2ccccc2)N(C)C)c2c(C)c(C)sc2n1 (configuration not stated)	i	i	i	-9.5*	i
Cn1c(=O)c2[nH]c(N3CCCCC3)nc2n(C)c1=O	i	i	i	i	i
COc1ccc(OC)c(N(CC(N)=O)S(=O)(=O)c2ccc(OC)c(OC)c2)c1	i	i	i	i	12*
CC1=CC(=Nc2c(C)n(C)n(-c3ccccc3)c2=O)C=CC1=O	11*	i	i	i	i
CCOc1cc(/C=C(\C#N)C(=O)Nc2ccccc2C(=O)O)ccc1OC(=O)c1ccc(C)cc1	i	-4.9*	i	i	i
C/C(CCC(C)C)=N\Nc1cc(C)c2ccccc2n1	i	i	i	i	10*
COC(=O)c1ccc(/C(O)=C(\C#N)c2nc3ccccc3s2)cc1	i	i	28*	i	i
COC(=O)c1ccccc1S(=O)(=O)NCc1nc2nc(C)cc(C)n2n1	i	i	i	i	i
COC(=O)c1ccc(NC2(C#N)C(=O)Nc3ccccc32)cc1 (configuration not stated)	i	i	i	i	i
CCN(CC)CCNC(=O)C1c2ccccc2Oc2ccccc21	i	i	i	-7.2*	i
NC1=NC(=O)C(Cc2ccc(Br)cc2)S1 (configuration not stated)	i	i	i	i	i
CC(=O)Nc1scc(C)c1-c1nc2ccccc2s1	i	i	i	i	i
O=C(Nc1ccc(Br)c(C(F)(F)F)c1)c1ccc(C(F)(F)F)cc1	i	-7.2*	i	i	i
CCOc1ccc(NC(C(=O)Nc2cccc(C(C)=O)c2)c2ccccc2)cc1 (configuration not stated)	i	i	i	i	i
COc1ccc(-c2csc(NC(=O)CSc3nc4ccccc4c(=O)[nH]3)n2)cc1	i	i	i	i	i
Cn1c(CS/C(N)=N/N=C/c2ccccc2)c(Br)c(=O)n1-c1ccccc1	i	i	46*	i	i
COc1ccc(N2CCN(C(CNC(=O)C(=O)NCCCn3ccnc3)c3ccco3)CC2)cc1 (configuration not stated)	i	-4.9*	i	i	i
c1ccc(-c2nnsc2-c2ccccc2)cc1	i	i	i	i	i
CC(C)CC(COCc1ccc(F)cc1)N1CCN(C(=O)c2cccc(C(F)(F)F)c2)CCC1=O (configuration not stated)	i	i	i	i	i
COC(=O)CCC(=O)OC1(C)C(=O)C2=CN(Cc3ccc(OC)cc3)C(c3ccc(OC)cc3)=CC2=C(Br)C1=O (configuration not stated)	i	-4.9*	i	i	i
Cc1onc(-c2ccccc2Cl)c1C(=O)N1CCc2ccccc2C1	i	i	i	-7.3*	i
CCN(CC)CCNC(=O)c1ccc(NC(=O)c2ccccc2-c2ccc(C(F)(F)F)cc2)cc1	i	i	i	-9.5*	i
Cc1cc(/C=C2/C(=N)N3C(=NC2=O)SN=C3S(C)(=O)=O)c(C)n1-c1ccc(F)cc1	i	i	i	i	18*
Cc1ccccc1C(OCCN(C(C)C)C(C)C)c1ccccc1 (configuration not stated)	i	i	i	-8.6*	i
CC(Oc1ccc(F)cc1)C(=O)Nc1cccc(-c2nn[nH]n2)c1 (configuration not stated)	i	i	i	i	i
Cc1cc[n+](-c2[nH]c(=O)sc2/C=N/NC([S-])=Nc2ccccc2)cc1	i	i	i	i	i
